Results published in publication PMC2861480 (Molecular bioSystems, 2009).

Legend:
[1] = system: β-catenin–TCF activity in 293T cells; assay: In vitro β-catenin–TCF assay; type: cell-based; settings: 4 μM 3F8 added to the medium, 18 h
How it was run: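 293T cells in 24-well plates were transfected with 200 ng superTOPflash reporter plasmid plus 20 ng Renilla luciferase (RLTK) control plasmid. Test compound was added 24 h after transfection and left for 18 h. Cell extracts were assayed sequentially for firefly and Renilla luciferase in a dual-luciferase system, and firefly readings were normalized to Renilla.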

GSK3β = GSK3β (Homo sapiens, UniProt P49841); assay: Kinase profiling; type: biochemical, mammalian; settings: 5 μM 3F8 in 1% DMSO; panel of 22 kinases
zebrafish embryos = settings: for CE (effective concentration to cause no-eyes phenotype): zebrafish embryos

GSK3β, sequence (P49841 whole entry): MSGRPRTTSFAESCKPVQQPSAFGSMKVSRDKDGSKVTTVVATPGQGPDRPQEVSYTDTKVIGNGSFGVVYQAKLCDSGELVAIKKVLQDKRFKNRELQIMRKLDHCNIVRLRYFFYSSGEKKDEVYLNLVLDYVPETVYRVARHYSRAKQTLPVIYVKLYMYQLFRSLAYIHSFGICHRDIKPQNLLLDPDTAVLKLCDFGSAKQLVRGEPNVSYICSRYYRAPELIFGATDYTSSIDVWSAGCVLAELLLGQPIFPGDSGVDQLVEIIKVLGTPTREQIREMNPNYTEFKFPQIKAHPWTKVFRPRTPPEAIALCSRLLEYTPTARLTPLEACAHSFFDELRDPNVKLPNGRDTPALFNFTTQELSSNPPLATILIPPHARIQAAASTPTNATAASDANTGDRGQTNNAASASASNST

Compound	luciferase read out increase (superTOPflash) [1]	inhibition of GSK3β activity (GSK3β) [%]	no-eyes embryos that developed a forebrain and eyes after removal of compound (zebrafish embryos; 2 days of treatment, washed out, scored by 5 dpf) [%]	concentration giving no-eyes phenotype in all embryos (zebrafish embryos; treated at the 2-cell stage) [µM]	concentration required for effect on brain development (zebrafish embryos; treated at the 2-somite stage (after gastrulation), no effect at highest dose) [µM]	concentration required for no-eyes phenotype (zebrafish embryos; treated at the shield stage) [µM]	CE (effective concentration to cause no-eyes phenotype) (zebrafish embryos) [µM]
CCc1nc2c(c3cc(OC)c(OC)cc13)C(=O)NC2=O [3F8, 5-ethyl-7,8-dimethoxy-1H-pyrrolo[3,4-c]-isoquinoline-1,3-(2H)-dione]	approximately 15 fold	91	22	3.75	> 75	11.25	7.5
COC(=O)c1ccc[cH-]1.O=C1NC(=O)c2c1c1cccnc1c1[n-]c3c(Br)cc(O)cc3c21.[CH+]=O.[Ru] [GSK-3 inhibitor XV, reference compound]	–	–	–	–	–	–	1
